H9c2 TAG inh – triacylglycerol accumulation inhibition. H9c2 cells, Nile Red lipid (TAG) fluorescence; cells loaded with 200 µM oleic acid. inhibition, % at 12.5 µM. 0.66% of 230,000 active;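 active = pattern-corrected inhibition of lipid staining of at least 50% with the nuclear-stain viability signal not falling by more than 50%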;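 note: 0% = DMSO wells and 100% = triacsin C control wells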
MC4R antagonist – antagonists of human melanocortin 4 receptor (MC4R) | P32245 | MC4R-expressing cells, MTII-stimulated cAMP, LANCE TR-FRET | inhibition, % at 6.5 µM | 0.48% of 360,000 active;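 active = inhibition above its plate's cutoff, the mean of tested wells on that plate plus 3 SD, cut at about 29% in these data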;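 note: 0% = Melanotan II alone and 100% = Melanotan II plus saturating MCL0020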
Target sequence (P32245 whole entry, looked up): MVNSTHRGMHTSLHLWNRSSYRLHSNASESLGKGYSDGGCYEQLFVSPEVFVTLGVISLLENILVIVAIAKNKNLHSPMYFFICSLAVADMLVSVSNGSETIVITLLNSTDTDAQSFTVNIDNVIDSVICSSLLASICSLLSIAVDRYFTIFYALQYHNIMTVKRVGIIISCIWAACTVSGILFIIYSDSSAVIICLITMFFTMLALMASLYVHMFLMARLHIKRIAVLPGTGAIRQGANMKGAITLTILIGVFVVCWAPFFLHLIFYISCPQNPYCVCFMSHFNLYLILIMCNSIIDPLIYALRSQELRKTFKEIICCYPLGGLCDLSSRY
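System: U2OS cells stably expressing human melanocortin 4 receptor (MC4R). Reagent: Melanotan II challenge after compound preincubation. Doses: 6.5 µM. Times: 30-min compound, 1-h challenge, 1-h detection, room temperature. Measured by: TR-FRET with Eu-cAMP and labeled anti-cAMP, 671 nm. Replicates: singlicate.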
MC4R ag barr – activates human MC4R beta-arrestin recruitment; U2OS MC4R beta-arrestin complementation, luminescence; percent of melanotan II response, DMSO zero; 0.98% of 360,000 active; activation, % at 8.9 µM; P32245;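 active = activation above a per-plate cutoff, the mean activation of sample wells on that plate plus 3 SD, cut at about 8% in these data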
GalR3 antag – antagonists of human GalR3 | HEK293 GalR3-CNG cAMP membrane potential fluorescence; galR3 body fused to GalR1 C-terminus | inhibition, % at 3 µM | 0.44% of 360,000 active;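 active = inhibition above the screen-wide average plus 3 SD, cut at about 13% in these data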;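 note: forskolin and galanin both at EC90 stimulate the cells; cAMP rise reported by CNG channel membrane potential dye signal; 0% = forskolin plus galanin with DMSO and 100% = forskolin alone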
Target sequence (O60755 1-299 limits assumed): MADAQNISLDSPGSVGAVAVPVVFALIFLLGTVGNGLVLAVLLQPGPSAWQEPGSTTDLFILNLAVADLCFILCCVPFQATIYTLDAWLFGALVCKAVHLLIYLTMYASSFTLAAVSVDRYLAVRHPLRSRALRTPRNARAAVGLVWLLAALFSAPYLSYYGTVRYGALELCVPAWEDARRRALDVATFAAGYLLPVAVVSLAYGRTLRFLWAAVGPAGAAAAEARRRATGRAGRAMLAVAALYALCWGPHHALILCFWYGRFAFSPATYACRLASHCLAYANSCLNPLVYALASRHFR
Calb FLC – C. albicans growth modulation with fluconazole. growth inhibition, % (test concentration not listed). C. albicans CaCi-2 + fluconazole, Alamar Blue growth, 48 h. 0.57% of 300,000 active;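 active = growth inhibition above about 58% in most replicates, limit read from the data, passing the limit was not always enough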;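 note: all wells also contain fluconazole at 8 µg/ml as a sub-toxic cotreatment; 0% = median of DMSO wells and 100% = median of geldanamycin control wells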
Efflux pump inh – blocks antifungal efflux pumps in multiplex yeast assay. S. cerevisiae Candida pump triplex, Nile Red efflux. inhibition, % at 10 µM. 0.44% of 330,000 active. AID 485275;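 active = plate passing quality check with inhibition over a set limit, or well fluorescence over plate mean plus 4 SD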;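 note: Nile Red retained in pooled yeast measured as flow cytometry median fluorescence; 0% = buffer negative control and 100% = Enniatin B positive control; higher means more Nile Red kept so more efflux inhibition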
Cmpd fluor yeast – compound fluorescence in yeast efflux pump counter-screen; shares compounds with Efflux pump inh; S. cerevisiae AD/pABC3, flow cytometry; fluorescence ratio to DMSO, % at 10 µM; 4% of 1,700 active;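 active = fluorescence ratio to DMSO above its plate's cutoff, the plate mean ratio plus 5 SD, cut at about 210% in these data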;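 note: unstained yeast with no Nile Red so the signal is compound autofluorescence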
CaMdr1 efflux inh – Candida Mdr1 efflux pump inhibition; S. cerevisiae AD/CaMDR1, Nile Red efflux, flow cytometry; shares compounds with Efflux pump inh; inhibition, % at 10 µM; 1% of 1,700 active; in the data active = inhibition above about 26%;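 note: 0% = DMSO vehicle and 100% = reference inhibitor; higher means more Nile Red retained so more efflux inhibition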
Cdr2 pump inh – blocks the Candida albicans Cdr2 efflux pump in yeast | 4% of 1,700 active | Nile Red retention ratio vs DMSO, % at 10 µM | S. cerevisiae AD/CaCDR2, Nile Red retention, flow cytometry | AID 588520 | shares compounds with Efflux pump inh; in the data active = Nile Red retention ratio vs DMSO above about 190%;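 note: higher ratio means more blocking of Cdr2 efflux of the dye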
CaCdr1 efflux inh – inhibitors of Candida albicans Cdr1 efflux pump; shares compounds with Efflux pump inh; S. cerevisiae AD/CaCDR1, Nile Red efflux, flow cytometry; inhibition, % at 10 µM; 1% of 1,700 active; AID 588522;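 active = inhibition above the screen-wide mean plus twice its standard deviation, cut at about 32% in these data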
Starred values were filed as active, the others as inactive; . = not tested or not shown; + = active, no number. This is a sample that favours compounds with a hit; in the whole collection about 2.9% have one here.

SMILES	H9c2 TAG inh	MC4R antagonist	MC4R ag barr	GalR3 antag	Calb FLC	Efflux pump inh	Cmpd fluor yeast	CaMdr1 efflux inh	Cdr2 pump inh	CaCdr1 efflux inh
O=C1/C(=C\c2ccc(-c3ccccc3Cl)o2)SC(=S)N1CC1CCCO1 (configuration not stated)	7	-8	-1	-2	-2	0.5*	100	0	116	0
COc1ccc(/C=C2\SC(c3ccc(C)cc3)=NC2=O)cc1OC	.	3	-1	-7	7	0.8*	109	0	91	0
COC(=O)c1ccc(N)c(N=CC2=C(O)CC(C)(C)CC2=O)c1	.	5	-3	1	-2	1.7*	95	0	105	0
CN(C)NC1=CC(=[N+]2CCCC2)CC(C)(C)C1	1	4	-2	-4	-2	0	.	.	.	.
COc1ccc(-c2cnnn2-c2ccc([N+](=O)[O-])cc2)cc1	.	6	-3	0	-4	0	.	.	.	.
CCCCN(Cc1nc2ccccc2c(=O)[nH]1)C(=O)c1nn(C)c(=O)c2ccccc12	3	12	-2	-1	.	.	.	.	.	.
CC1CCc2c(sc3nc(CN4CCOCC4)nc(N4CCc5ccccc5C4)c23)C1 (configuration not stated)	.	13	2	-11	18	20*	91	0	116	0
C=CCSc1nnc(NC(=O)c2nc(SCC)ncc2Cl)s1	.	6	-1	.	30	0	.	.	.	.
N#CCCn1cc(/C=N/O)c(-c2ccc(Cl)cc2)n1	.	1	0	-5	3	6.7*	104	0	103	0
N#C/C(=C\c1ccc([N+](=O)[O-])o1)c1nc2ccccc2[nH]1	.	.	.	-2	25	5.1*	+	4	478*	2
CCOc1cc(/C=C2\SC(=Nc3ccccc3)N(c3ccccc3)C2=O)ccc1OCC(=O)O	.	-8	-2	-5	45	6.4*	99	0	89	0
O=C(Nc1ccccc1)C1(c2ccccc2)CC1(Cl)Cl (configuration not stated)	3	3	-2	-5	-5	0	.	.	.	.
COc1cccc(C=NNC(=S)NC2CC3CCC2C3)c1O (configuration not stated)	.	.	.	-7	.	.	.	.	.	.
CCOc1ccc(OCC)c(NS(=O)(=O)c2ccc3c(c2)CCN3C(=O)C2CCC2)c1	.	6	-1	-7	-10	0	108	0	114	0
CCCn1nnc(NC(=O)c2ccc3ccccc3c2)n1	3	0	0	-5	4	0	.	.	.	.
O=C(O)C(Cc1c[nH]c2ccccc12)NS(=O)(=O)c1cccc2nsnc12 (configuration not stated)	.	-4	-2	-2	-3	24*	79	0	95	0
Cc1cccnc1NC(=O)CCNS(=O)(=O)c1ccc2c(c1)c(=O)n(C)c(=O)n2C	5	1	-1	-5	25	0	.	.	.	.
O=[N+]([O-])c1ccc(COc2ccc(-c3[nH]ncc3-c3ccc(Cl)cc3)c(O)c2)cc1	.	5	6	-3	-3	18*	109	0	112	0
CC(C)(C)OC(=O)N1CCCN(C(c2ccnc3ccccc23)c2nnnn2-c2ccc3c(c2)OCCO3)CC1 (configuration not stated)	.	.	.	-4	.	.	.	.	.	.
CC(C)Oc1ccc(S(=O)(=O)N2CCOCC2)cc1NC(=O)CC1CC2CCC1C2 (configuration not stated)	5	5	1	-3	.	.	.	.	.	.
Cc1ccccc1-c1ccc2c(c1)O[C@H](CN(C)C(=O)C1CC1)[C@@H](C)CN([C@@H](C)CO)S2(=O)=O	1	12	0	-6	.	.	.	.	.	.
CCOc1ccc(-c2noc(CCC(=O)NCC3CCCO3)n2)cc1OC (configuration not stated)	.	0	-1	-9	-26	0	.	.	.	.
COc1ccc(CC(=O)Nc2ccc(NC(=O)c3ccc(Br)cc3)cc2)cc1OC	-1	6	-1	-10	-2	0.8*	99	0	98	0
Nc1ccn([C@@H]2O[C@H](C(=O)N[C@H](CO)c3ccccc3)[C@@H](O)[C@H]2O)c(=O)n1	.	.	.	-2	.	.	.	.	.	.
COc1ccc(CC(=O)O/N=C(\N)c2ccc(C)cc2)cc1	-6	-3	-2	-5	-1	0	114	0	117	0
SMILES	H9c2 TAG inh	MC4R antagonist	MC4R ag barr	GalR3 antag	Calb FLC	Efflux pump inh	Cmpd fluor yeast	CaMdr1 efflux inh	Cdr2 pump inh	CaCdr1 efflux inh
O=C(CN1C(=O)CC(c2ccco2)Sc2ccccc21)Nc1ccc2c(c1)OCCO2 (configuration not stated)	.	-1	-3	-4	-4	0.7*	101	0	96	0
CCCCc1nnc2c(N(C)S(=O)(=O)c3ccc(C)cc3)nc3ccccc3n12	-11	6	-1	1	-1	0.8*	105	0	102	0
CCc1ccc(C(=O)c2ccccc2C(=O)O)s1	-8	8	-1	-4	-2	0	.	.	.	.
CNC(=S)N1CCc2cc(OC)c(OC)cc2C1COc1ccc(OC)cc1 (configuration not stated)	4	7	0	2	-1	0	.	.	.	.
CCNC(=O)N1CCN(c2ccc(N3CCN(Cc4ccccc4)[C@@H](C)C3)c(C)c2)[C@H](C)C1	.	.	.	-4	.	.	.	.	.	.
CCN(CC(=O)Nc1ccc(NC(C)=O)cc1)C(=O)CCN1C(=O)c2cccc([N+](=O)[O-])c2C1=O	5	5	-2	-2	-2	1	.	.	.	.
CCc1cc2c(nc1CC)CCCN2S(=O)(=O)c1ccc(C#N)cc1	.	.	.	-7	.	.	.	.	.	.
CCC(=O)N(C)CCc1cc2c(c(OC)c1/C=N/NC(=O)[C@H]1C[C@@H]1c1ccccc1)OCO2	9	15	-2	-6	-4	3.5*	87	0	102	0
COc1ccc(C(=O)Nc2ccccc2C(=O)NC2CC2)c(OC)c1OC	-2	3	1	-6	.	.	.	.	.	.

Screening data as filed in PubChem.
